Screens as filed in PubChem.
In the library only some 3.1% were active in any assay of this set; here they are far more common.
Hsp70 act: Hsp70 transcriptional activation, primary screen; HeLa Hsp70 promoter luciferase reporter, luminescence; scaled: vehicle 0, proteasome-inhibitor control 100%; activation, % at 10 µM; actives 0.04% (n = 200,000);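 active = activation above the mean across all tested compounds plus 3 SD, cutoff set per campaign, cut at about 5.5% in these data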;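 also: 100% = MG132 at 30 µM as the positive control and 0% = DMSO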
HSF1 inhib: HSF1 inhibition | NIH3T3-HGL HSE-luciferase, MG132-induced, luminescence 8 h; active compounds read low | activity change, negative = inhibition, % at 7.5 µM (by protocol) | actives 0.77% (n = 300,000) | AID 2098;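 active = more than half of replicate wells show activity change below -50%, luminescence cut by over half; inconclusive = some wells, but at most half, below -50%; inactive = no replicate well below -50%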;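 also: luciferase reports HSF-1 transcriptional activity via heat shock element; 0% = median of DMSO wells and -100% = zero luminescence signal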
HKDC1 inhibitor: inhibitors of human hexokinase HKDC1. Q2TB90. recombinant HKDC1, G6PDH/diaphorase resazurin coupled fluorescence. inhibition, % at 20 µM. actives 0.16% (n = 340,000). AID 493160;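 active = inhibition above about 35% when tested at 20 µM, limit read from the data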;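 also: plate controls were DMSO wells with enzyme for no effect and DMSO wells lacking enzyme for full effect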
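test system = in-house recombinant HK5 (HKDC1) enzyme | amount = HKDC1 at 5 µg/mL | control set = DMSO-enzyme wells negative, buffer-substituted wells positive | compound = one dose of 20 µM, 1% DMSO | schedule = reaction time 90 min, room temperature, protected from light | technique = resorufin fluorescence at 613 nm | reagent = glucose with 1 mM ATP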
TbHK1 inh: T. brucei hexokinase 1 inhibition | recombinant TbHK1, G6PDH-coupled NADH A340 | actives 0.11% (n = 220,000) | AID 1430 | inhibition, % at 10 µM;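 active = inhibition of 50% or more in the single-dose primary screen; inactive = inhibition below 50%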
HSP90 refold inh: HSP90 refolding inhibition in rabbit reticulocyte lysate. luciferase refolding luminescence, 3 h. inhibition, % at 5.6 µM. actives 0.91% (n = 290,000);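 active = inhibition above the screen-wide mean plus 3 SD, computed separately per campaign, cut at about 16% in these data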;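 also: 0% = DMSO wells and 100% = 60 µM geldanamycin wells; inhibitors lower the luminescence because luciferase stays unfolded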
HSF1 activator: increases HSF-1 driven luciferase reporter signal | NIH3T3-HGL HSF-1 luciferase reporter, MG132, 8 h; 100% = twice DMSO control signal | activation, % at 9 µM | actives 1.7% (n = 300,000) | AID 504408;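 active = mean replicate activation of at least 50% with a set share of replicates each reaching 50%; inconclusive = only one of those two conditions met; inactive = mean below 50% and too few replicates reaching it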;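 also: 0% = median of the neutral control wells and 100% = twice that signal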
HSP90 inh confirm: confirmation of HSP90 inhibitors; shares compounds with HSP90 refold inh; rabbit reticulocyte lysate, luciferase refolding luminescence, 3 h; inhibition, % at 5.9 µM; actives 64% (n = 2,300); AID 1846; in the data active = inhibition above about 18%;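 also: 0% = vehicle wells and 100% = reference inhibitor wells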
FLuc counter: counter-screen for HSP90 inhibitors: inhibitors of firefly luciferase | inhibition, % at 5.9 µM | actives 48% (n = 2,300) | AID 1847 | shares compounds with HSP90 refold inh | purified native firefly luciferase, luminescence;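 active = inhibition above the mean inhibition of all tested sample wells plus 3 SD, cut at about 10% in these data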;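 also: 0% = DMSO with luciferase and 100% = wells lacking luciferase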
Target sequence (P08659 whole entry, looked up): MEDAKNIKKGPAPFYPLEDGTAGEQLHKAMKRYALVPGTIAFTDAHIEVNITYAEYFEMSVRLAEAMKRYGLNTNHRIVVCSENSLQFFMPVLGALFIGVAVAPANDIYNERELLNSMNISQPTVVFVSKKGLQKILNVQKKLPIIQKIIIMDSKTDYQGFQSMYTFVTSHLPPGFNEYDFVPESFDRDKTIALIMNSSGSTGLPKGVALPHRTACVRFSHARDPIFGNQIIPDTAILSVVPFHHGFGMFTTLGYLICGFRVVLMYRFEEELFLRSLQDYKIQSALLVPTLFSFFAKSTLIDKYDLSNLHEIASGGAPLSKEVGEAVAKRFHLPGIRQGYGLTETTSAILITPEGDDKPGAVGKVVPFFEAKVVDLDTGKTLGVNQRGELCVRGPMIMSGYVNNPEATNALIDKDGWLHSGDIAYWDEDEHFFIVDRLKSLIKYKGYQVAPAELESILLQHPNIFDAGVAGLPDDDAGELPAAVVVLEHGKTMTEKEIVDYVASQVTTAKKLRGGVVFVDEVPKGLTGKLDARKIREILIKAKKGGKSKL
Starred values were filed as active, the others as inactive; ? = inconclusive; / = no result shown.

SMILES | Hsp70 act | HSF1 inhib | HKDC1 inhibitor | TbHK1 inh | HSP90 refold inh | HSF1 activator | HSP90 inh confirm | FLuc counter
COc1ccc(Cl)cc1Nc1nnc(-c2ccncc2)s1 | / | 6 | 8 | / | 5 | 18 | / | /
CS(=O)(=O)/C(C#N)=C/c1c(-c2ccccc2)nc2n1CCS2 | / | 1 | -1 | -10 | -1 | 5 | / | /
COC1=CC(=O)[C@@]2([C@@H]1O)[C@@H](Cl)C[C@]13C(OC)=C(OC)C(=O)C[C@]21CCN3C | / | / | -7 | / | / | / | / | /
CCCCOc1ccc(-c2ncc(C(=O)O)c(C)n2)cc1 | 1 | -15 | -5 | 1 | 38* | -30 | 63* | 18*
O=C(NCCCN=C1NS(=O)(=O)c2ccccc21)c1ccc(Cl)cc1 | / | -7 | -4 | / | -6 | -7 | / | /
Cn1c(=N)n(CC(=O)c2ccc(Cl)c(Cl)c2)c2ccccc21 | / | -63* | -2 | / | 41* | -68 | 47* | 50*
Clc1ccc(-c2cc(CSc3cccc(Cl)c3)on2)cc1 | 0 | 16 | 2 | 7 | 2 | 24 | / | /
COC(=O)C1C=CC(OC2OC(COC(C)=O)C(OC(C)=O)C(OC(C)=O)C2OC(C)=O)n2c(=O)n(-c3ccccc3)c(=O)n21 (configuration not stated) | / | / | -6 | / | / | / | / | /
CC(OC(=O)c1ccc2c(=O)n3c(nc2c1)CCC3)C(=O)NC1CCCCC1C (configuration not stated) | / | -5 | 1 | / | -2 | -12 | / | /
CCCCn1c(N)c(N(CCC(C)C)C(=O)c2ccc(N3CCCC3=O)cc2)c(=O)[nH]c1=O | / | 1 | -7 | / | / | 23 | / | /
CCOc1ccc(NC(=O)COC(=O)c2cc(C)oc2C)cc1 | / | / | -7 | / | / | / | / | /
c1ccc(N2CCOCCOCCOCCOCC2)cc1 | / | -10 | -7 | -10 | -1 | 1 | / | /
CCOC(=O)C1=CN(Cc2cccc(F)c2)S(=O)(=O)N(CC)C1c1ccc(C(F)(F)F)cc1 (configuration not stated) | / | / | 0 | / | / | / | / | /
CC(=O)Nc1nnc(SCc2ccc(F)cc2)s1 | 0 | 23 | -6 | 3 | -5 | 19 | / | /
Cc1nc(S(=O)(=O)Nc2ccc3c(c2)OCCO3)cn1C | / | -7 | -3 | 2 | -1 | -7 | / | /
COCCNc1c(-c2ccc(OC)c(OC)c2)nc2ccc(Cl)cn12 | 0 | 8 | 1 | -7 | 20* | 19 | -7 | -7
Cc1c(/C(O)=C2\C(=O)C(=O)N(CCN(C)C)C2c2cccs2)cnn1-c1ccccc1 (configuration not stated) | 0 | -39 | 2 | -34 | 40* | -46 | 10 | -3
O=C(c1cc(-c2ccccc2)on1)N1CCCCCC1 | / | 38 | -5 | / | 14 | ? | / | /
COC(C(=O)N1CCC(CCC(=O)Nc2ccccc2)CC1)c1ccccc1 (configuration not stated) | / | 13 | -6 | / | -2 | 2 | / | /
O=c1cc(-c2ccccc2Cl)oc2cc(O)cc(O)c12 | 0 | 2 | 2 | -1 | -5 | 4 | / | /
CCN(CC)P(=O)(Nc1ccc([N+](=O)[O-])cc1)c1c(C)nn(CCC#N)c1NC(=O)c1ccc(Cl)cc1 (configuration not stated) | / | 5 | -4 | / | 57* | 40 | 14 | -8
Cc1cccc(NC(=S)N2CCN(c3cc(C)ccc3C)CC2)c1 | 0 | 5 | -3 | 33 | 5 | 15 | / | /
CCOC(=O)C1=C(c2ccccc2)NC(SCC(=O)Nc2ccc(C)cc2)=C(C#N)C1c1ccco1 (configuration not stated) | 0 | -3 | 22 | 8 | -2 | -5 | / | /
Cc1ncc(C[n+]2csc(CCOC(=O)C34CC5CC(CC(C5)C3)C4)c2C)c(N)n1 | 0 | 3 | 9 | 12 | 50* | 11 | 1 | -4
CC1CC(C)CN(C(=O)c2ccc(S(=O)(=O)N3CCCC3)cc2)C1 (configuration not stated) | / | -7 | -3 | / | 2 | -4 | / | /
SMILES | Hsp70 act | HSF1 inhib | HKDC1 inhibitor | TbHK1 inh | HSP90 refold inh | HSF1 activator | HSP90 inh confirm | FLuc counter
CC1CCN(C(=O)N2c3ccccc3Sc3ccccc32)CC1 | 0 | 12 | 3 | 2 | 19* | 22 | 8 | 2
O=C(/C=C/c1ccccc1)Nc1ccc2c(c1)OCCO2 | 0 | 5 | -6 | -12 | 32* | 20 | 51* | 48*
CCN1CCN(C(=O)CNC(=O)c2nn(-c3ccc(OC)cc3)c(=O)c3ccccc23)CC1 | / | -1 | -4 | / | 4 | -3 | / | /
C=CCN(CC=C)c1cnn(-c2nc3ccccc3[nH]2)c(=O)c1Cl | 0 | 28 | -4 | -31 | 6 | ? | / | /
Cn1c(SCC(=O)OC2CCCCC2)nnc1-c1ccco1 | 0 | -15 | 5 | 7 | 22* | -25 | -11 | -18
CNC1=C(N(C(C)=O)c2ccc(Br)cc2)C(=O)c2ccccc2C1=O | 0 | -33 | 9 | 2 | 63* | -40 | 12 | -7
O=C(Nc1cccc(O)c1)c1noc2c1CCc1ccccc1-2 | 0 | 6 | 8 | -5 | 40* | 15 | 61* | 54*
Cc1csc2nc(CSc3nncn3-c3ccccc3)c(Br)n12 | 0 | -6 | -11 | 3 | 3 | -13 | / | /
Cn1cnc2c1c(=O)n(Cc1cccc(Cl)c1)c(=O)n2C | / | -3 | -1 | / | 0 | 3 | / | /
O=C(NCCc1ccccc1F)c1ccc2c(c1)OCCO2 | / | -75* | -5 | / | 95* | -79 | 98* | 92*
Cc1ccc(NC(=O)c2ccc3c(c2)OCCO3)cc1 | 0 | 7 | 1 | -2 | 20* | 34 | 51* | 45*
NC(Cc1ccc2nsnc2c1)C(=O)O (configuration not stated) | 0 | 0 | 4 | -8 | 4 | -8 | / | /
CN(C)c1ccc(C(O)Cc2nc3ccccc3n2C)cc1 (configuration not stated) | / | -46 | -3 | / | 46* | -52 | 5 | 1
COc1ccc(/C=N/Nc2ccc(C(=O)O)cc2)cc1OC | / | -20 | -1 | -64 | 35* | -30 | 44* | 29*
COc1cc(SC)ccc1C(=O)Nc1ccc(Br)cn1 | / | -44 | 1 | -29 | 33* | -50 | 87* | 83*
